In ChEMBL document CHEMBL4130600, “Keikipukalides, Furanocembrane Diterpenes from the Antarctic Deep Sea Octocoral Plumarella delicatissima” (J Nat Prod, 2018):
Values belong to the compound of their own block, whether it stands above or below them. Calls of active or inactive are those of the source. No cut-off for these calls is given here.

Tests used:
Staphylococcus aureus = experiment: Antibacterial activity against drug-resistant Staphylococcus aureus; format: functional, organism-based
Enterococcus faecium = experiment: Antibacterial activity against drug-resistant Enterococcus faecium; format: functional, organism-based
Naegleria fowleri = experiment: […] activity against Naegleria fowleri; format: functional, organism-based
Pseudomonas aeruginosa = experiment: Antibacterial activity against drug-resistant Pseudomonas aeruginosa; format: functional, organism-based
Clostridioides difficile = experiment: Antibacterial activity against Clostridium difficile; format: functional, organism-based
Enterobacter = experiment: Antibacterial activity against drug-resistant Enterobacter; format: functional, organism-based
Leishmania donovani = experiment: Antileishmanial activity against Leishmania donovani MHOM/SD/75/1246/130 axenic amastigotes infected in mouse J774A.1 cells after 72 hrs by Draq5 staining based assay; format: functional, organism-based; conditions: MHOM/SD/75/1246/130, J774.A1, 72 h
In short: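 Amastigotes grown axenically at 37 °C in RPMI 1640, pH 5.5, with Hepes, MES, hemin, xanthine, Tween-80 and 20% heat-inactivated FBS. Parasites added 10:1 to 2000 J774A.1 macrophages per well, 24 h at 37 °C, 5% CO2, then extracellular parasites washed off. Compounds from 10 μg/mL, 1:2 serial dilution, 72 h. Fixed in 2% paraformaldehyde, Draq5 stain, imaged; amastigotes per 500 macrophages counted for IC50.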

Klebsiella pneumoniae = experiment: Antibacterial activity against drug-resistant Klebsiella pneumoniae; format: functional, organism-based
Acinetobacter baumannii = experiment: Antibacterial activity against drug-resistant Acinetobacter baumannii; format: functional, organism-based
A549 = experiment: Cytotoxicity against human A549 cells after 72 hrs by CellTiter 96 AQueous one solution cell proliferation assay; format: cell-based; conditions: A549, 72 h
In short: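 A549 cells seeded at 1440 cells/well in F12K with 10% FBS and 1% penicillin–streptomycin, with compounds in doubling dilutions from 50 μg/mL final. Incubated 72 h at 37 °C, 5% CO2. MTS added 4 h before the end, OD read at 490 nm. Controls were cells with media and media alone.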

SMILES: C=C(C)[C@@H]1/C=C/[C@]23O[C@H]2[C@H](C[C@](C)(O)[C@@H](OC(C)=O)C2=CC(C=O)=C(C1)O2)OC3=O
Activity (Staphylococcus aureus): inactive
Activity (Enterococcus faecium): inactive
Activity (Naegleria fowleri): inactive
Activity (Pseudomonas aeruginosa): inactive
Activity (Clostridioides difficile): inactive
Activity (Enterobacter): inactive
IC50 (Leishmania donovani): 12 µM
Activity (Klebsiella pneumoniae): inactive
Activity (Acinetobacter baumannii): inactive
IC50 (A549): > 50 µM

SMILES: C=C(C)[C@@H]1CC(=O)[C@H]2[C@H](C1)[C@@H]1C(=O)O[C@@H]3C[C@]4(C)O[C@H]2C(=O)[C@@H]4[C@H]13
Activity (Staphylococcus aureus): inactive
Activity (Enterococcus faecium): inactive
Activity (Naegleria fowleri): inactive
Activity (Pseudomonas aeruginosa): inactive
Activity (Clostridioides difficile): inactive
Activity (Enterobacter): inactive
IC50 (Leishmania donovani): 4.4 µM
Activity (Klebsiella pneumoniae): inactive
Activity (Acinetobacter baumannii): inactive
IC50 (A549): > 50 µM

SMILES: C=C(C)[C@@H]1CCC2=C[C@H](C[C@@]3(C)O[C@@H]3C3=CC(C=O)=C(C1)O3)OC2=O
Activity (Staphylococcus aureus): inactive
Activity (Enterococcus faecium): inactive
Activity (Naegleria fowleri): inactive
Activity (Pseudomonas aeruginosa): inactive
Activity (Clostridioides difficile): inactive
Activity (Enterobacter): inactive
IC50 (Leishmania donovani): 1.9 µM
Activity (Klebsiella pneumoniae): inactive
Activity (Acinetobacter baumannii): inactive
IC50 (A549): > 50 µM

SMILES: C=C(C)[C@@H]1C/C=C2\C(=O)O[C@@H](C[C@@]3(C)O[C@@H]3C3=CC(C=O)=C(C1)O3)[C@@H]2OC(C)=O
Activity (Staphylococcus aureus): inactive
Activity (Enterococcus faecium): inactive
Activity (Naegleria fowleri): inactive
Activity (Pseudomonas aeruginosa): inactive
Activity (Clostridioides difficile): inactive
Activity (Enterobacter): inactive
IC50 (Leishmania donovani): 8.8 µM
Activity (Klebsiella pneumoniae): inactive
Activity (Acinetobacter baumannii): inactive
IC50 (A549): > 50 µM

SMILES: C=C(C)[C@H]1CC2=C(C=O)C=C(O2)[C@H]2O[C@]2(C)C[C@@H]2OC(=O)/C(=C\[C@H]1OC(C)=O)[C@H]2OC(C)=O
Activity (Staphylococcus aureus): inactive
Activity (Enterococcus faecium): inactive
Activity (Naegleria fowleri): inactive
Activity (Pseudomonas aeruginosa): inactive
Activity (Clostridioides difficile): inactive
Activity (Enterobacter): inactive
IC50 (Leishmania donovani): 8.5 µM
Activity (Klebsiella pneumoniae): inactive
Activity (Acinetobacter baumannii): inactive
IC50 (A549): > 50 µM

SMILES: C=C(C)[C@H]1CC2=C(C=O)C=C(O2)[C@H]2O[C@]2(C)C[C@H]2C=C(C(=O)O2)[C@@H](OC(C)=O)C1
Activity (Staphylococcus aureus): inactive
Activity (Enterococcus faecium): inactive
Activity (Naegleria fowleri): inactive
Activity (Pseudomonas aeruginosa): inactive
Activity (Clostridioides difficile): inactive
Activity (Enterobacter): inactive
IC50 (Leishmania donovani): 8.8 µM
Activity (Klebsiella pneumoniae): inactive
Activity (Acinetobacter baumannii): inactive
IC50 (A549): > 50 µM

SMILES: C=C(C)[C@@H]1/C=C/[C@]23O[C@H]2[C@H](C[C@@]2(C)O[C@@H]2C2=CC(C=O)=C(C1)O2)OC3=O
Activity (Staphylococcus aureus): inactive
Activity (Enterococcus faecium): inactive
Activity (Naegleria fowleri): inactive
Activity (Pseudomonas aeruginosa): inactive
Activity (Clostridioides difficile): inactive
Activity (Enterobacter): inactive
IC50 (Leishmania donovani): > 28 µM
Activity (Klebsiella pneumoniae): inactive
Activity (Acinetobacter baumannii): inactive
IC50 (A549): > 50 µM

IC50 (Leishmania donovani): 6.2 µM
SMILES: CCCCCCCCCCCCCCCCOP(=O)([O-])OCC[N+](C)(C)C [MILTEFOSINE]
